Experimental data taken from ChEMBL document CHEMBL5329210, “Novel piperazine-1,2,3-triazole leads for the potential treatment of pancreatic cancer” (RSC Med Chem, 2023).

Columns and labels:
[1] = test system: HT-29; assay: Inhibition of cell growth of human HT-29 cells measured after 72 hrs by MTT assay; format: functional
Method in brief: (§1)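 MTT read-out. Cancer lines were grown in DMEM with 10% FBS, glutamine and antibiotics. MCF10A was grown in DMEM:F12 with 5% horse serum, EGF, hydrocortisone, cholera toxin and insulin. Cells were plated in duplicate at 2500–4000/well, and drug was added 24 h later. After 72 h, absorbance was read at 540 nm. Single-point lines used 25 μM. GI50 is 50% growth inhibition versus untreated control. n = 3.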

[2] = test system: U-87 MG; assay: Inhibition of cell growth of human U87 cells measured after 72 hrs by MTT assay; format: functional, U-87MG ATCC; method in brief: as §1
[3] = test system: BXPC-3; assay: Inhibition of cell growth of human BXPC-3 cells at 25 uM measured after 72 hrs by CCK8 assay relative to control; format: functional
Method in brief: (§2)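 Single 25 μM exposure, read by CCK-8, n = 3, relative to control. Seeding was 3×10^3/well for MiaPaCa2, 7×10^3/well for BxPC3 (in RPMI-1640/10% FBS) and 1×10^4/well for HPDE (in KSFM with rEGF/BPE). After 24 h attachment, cells were exposed for 72 h. CCK-8 was then incubated for 1 h, and A450 minus A650 was compared with 0.5% DMSO.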

[4] = test system: MCF7; assay: Inhibition of cell growth of human MCF7 cells measured after 72 hrs by MTT assay; format: functional; method in brief: as §1
[5] = test system: A2780; assay: Inhibition of cell growth of human A2780 cells measured after 72 hrs by MTT assay; format: functional; method in brief: as §1
[6] = test system: NCI-H460; assay: Inhibition of cell growth of human NCI-H460 cells measured after 72 hrs by MTT assay; format: functional; method in brief: as §1
[7] = test system: A-431; assay: Inhibition of cell growth of human A-431 cells measured after 72 hrs by MTT assay; format: functional; method in brief: as §1
[8] = test system: DU-145; assay: Inhibition of cell growth of human DU-145 cells measured after 72 hrs by MTT assay; format: functional; method in brief: as §1
[9] = test system: BE(2)-C; assay: Inhibition of cell growth of human BE2C cells measured after 72 hrs by MTT assay; format: functional; method in brief: as §1
[10] = Inhibition of cell growth of human SJG2 cells measured after 72 hrs by MTT assay; format: functional; conditions: SJ-G2; method in brief: as §1
[11] = test system: MIA PaCa-2; assay: Inhibition of cell growth of human MIA PaCa-2 cells measured after 72 hrs by MTT assay; format: functional; method in brief: as §1
[12] = Inhibition of cell growth of human MCF-10A cells measured after 72 hrs by MTT assay; format: toxicity, cell-based; method in brief: as §1
[13] = test system: MIA PaCa-2; assay: Inhibition of cell growth of human MIA PaCa-2 cells at 25 uM measured after 72 hrs by CCK8 assay relative to control; format: functional; method in brief: as §2
[14] = Inhibition of cell growth of human HPDE cells at 25 uM measured after 72 hrs by CCK8 assay relative to control; format: toxicity, cell-based; method in brief: as §2
[15] = test system: HT-29; assay: Inhibition of cell growth of human HT-29 cells at 25 uM measured after 72 hrs by MTT assay relative to control; format: functional; method in brief: as §1
[16] = test system: MCF7; assay: Inhibition of cell growth of human MCF7 cells at 25 uM measured after 72 hrs by MTT assay relative to control; format: functional; method in brief: as §1
[17] = test system: A2780; assay: Inhibition of cell growth of human A2780 cells at 25 uM measured after 72 hrs by MTT assay relative to control; format: functional; method in brief: as §1
[18] = test system: BE(2)-C; assay: Inhibition of cell growth of human BE2C cells at 25 uM measured after 72 hrs by MTT assay relative to control; format: functional; method in brief: as §1
[19] = test system: MIA PaCa-2; assay: Inhibition of cell growth of human MIA PaCa-2 cells at 25 uM measured after 72 hrs by MTT assay relative to control; format: functional; method in brief: as §1
[20] = test system: BXPC-3; assay: Inhibition of cell growth of human BXPC-3 cells at 25 uM measured after 72 hrs by MTT assay relative to control; format: functional; method in brief: as §1
[21] = test system: ASPC1; assay: Inhibition of cell growth of human ASPC1 cells at 25 uM measured after 72 hrs by MTT assay relative to control; format: functional; method in brief: as §1
[22] = test system: Capan-2; assay: Inhibition of cell growth of human Capan-2 cells at 25 uM measured after 72 hrs by MTT assay relative to control; format: functional; method in brief: as §1
[23] = test system: PANC-1; assay: Inhibition of cell growth of human PANC-1 cells at 25 uM measured after 72 hrs by MTT assay relative to control; format: functional; method in brief: as §1
[24] = test system: HPAC; assay: Inhibition of cell growth of human HPAC cells at 25 uM measured after 72 hrs by MTT assay relative to control; format: functional; method in brief: as §1
[25] = Inhibition of cell growth of human MCF-10A cells at 25 uM measured after 72 hrs by MTT assay relative to control; format: toxicity, cell-based; method in brief: as §1

| SMILES | GI50 [1] [µM] | GI50 [2] [µM] | inhibition at 25 µM [3] [%] | GI50 [4] [µM] | GI50 [5] [µM] | GI50 [6] [µM] | GI50 [7] [µM] | GI50 [8] [µM] | GI50 [9] [µM] | GI50 [10] [µM] | GI50 [11] [µM] | GI50 at 72 h [12] [µM] | inhibition at 25 µM [13] [%] | inhibition at 72 h, 25 µM [14] [%] | inhibition at 25 µM [15] [%] | inhibition at 25 µM [16] [%] | inhibition at 25 µM [17] [%] | inhibition at 25 µM [18] [%] | inhibition at 25 µM [19] [%] | inhibition at 25 µM [20] [%] | other results |
| --- | --- | --- | --- | --- | --- | --- | --- | --- | --- | --- | --- | --- | --- | --- | --- | --- | --- | --- | --- | --- | --- |
| COc1cccc(-c2cn(CCCN3CCN(S(=O)(=O)c4ccc(C(F)(F)F)cc4)CC3)nn2)c1 | 23 | > 50 | < 10 | 28 | 21 | > 50 | > 50 | > 50 | > 50 | > 50 | > 50 | 39 | < 10 | 29 | – | – | – | – | – | – | – |
| COc1cccc(-c2cn(CCCN3CCN(S(=O)(=O)c4ccc([N+](=O)[O-])cc4)CC3)nn2)c1 | 41 | > 50 | 21.1 | > 50 | 27 | > 50 | > 50 | > 50 | > 50 | > 50 | > 50 | > 50 | < 10 | 46.5 | – | – | – | – | – | – | – |
| O=S(=O)(c1ccccc1C(F)(F)F)N1CCN(CCCn2cc(-c3ccc(C(F)(F)F)cc3)nn2)CC1 | – | – | – | – | – | – | – | – | – | – | – | – | – | – | 69 | 75 | 80 | 62 | 45 | 19 | inhibition at 25 µM [21]: 50%; inhibition at 25 µM [22]: 42%; inhibition at 25 µM [23]: 54%; inhibition at 25 µM [24]: 29%; inhibition at 72 h, 25 µM [25]: 64% |
| O=S(=O)(c1cccc(C(F)(F)F)c1)N1CCN(CCCn2cc(-c3ccc(C(F)(F)F)cc3)nn2)CC1 | – | – | – | – | – | – | – | – | – | – | – | – | – | – | 50 | 86 | 65 | 61 | 58 | 55 | inhibition at 25 µM [21]: 50%; inhibition at 25 µM [22]: 67%; inhibition at 25 µM [23]: 60%; inhibition at 25 µM [24]: 74%; inhibition at 72 h, 25 µM [25]: 59% |
| COc1cccc(-c2cn(CCCN3CCN(S(=O)(=O)c4ccccc4)CC3)nn2)c1 | 28 | > 50 | < 10 | 35 | 40 | > 50 | > 50 | > 50 | > 50 | 42 | > 50 | > 50 | < 10 | 15.8 | – | – | – | – | – | – | – |
| COc1cccc(-c2cn(CCCN3CCN(S(=O)(=O)c4ccc(C)cc4)CC3)nn2)c1 | 22 | > 50 | < 10 | 33 | 29 | > 50 | > 50 | > 50 | > 50 | > 50 | > 50 | > 50 | < 10 | 45 | – | – | – | – | – | – | – |
| COc1cccc(-c2cn(CCCN3CCN(S(=O)(=O)c4ccc(Br)cc4)CC3)nn2)c1 | 18 | > 50 | 10.7 | 14 | 20 | 35 | 40 | 25 | 20 | 23 | > 50 | 29 | < 10 | 32.6 | – | – | – | – | – | – | – |
| Cc1ccc(-c2cn(CCCN3CCN(S(=O)(=O)c4ccccc4C(F)(F)F)CC3)nn2)cc1 | – | – | – | – | – | – | – | – | – | – | – | – | – | – | 86 | 79 | 75 | 35 | 38 | 11 | inhibition at 25 µM [21]: 57%; inhibition at 25 µM [22]: 42%; inhibition at 25 µM [23]: 48%; inhibition at 25 µM [24]: 41%; inhibition at 72 h, 25 µM [25]: 61% |
| Cc1ccc(-c2cn(CCCN3CCN(S(=O)(=O)c4cccc(C(F)(F)F)c4)CC3)nn2)cc1 | – | – | – | – | – | – | – | – | – | – | – | – | – | – | 63 | 86 | 83 | 60 | 48 | 32 | inhibition at 25 µM [21]: 60%; inhibition at 25 µM [22]: 54%; inhibition at 25 µM [23]: 57%; inhibition at 25 µM [24]: 40%; inhibition at 72 h, 25 µM [25]: 79% |
| COc1ccc(S(=O)(=O)N2CCN(CCCn3cc(-c4cccc(OC)c4)nn3)CC2)cc1 | 30 | > 50 | < 10 | 38 | 27 | > 50 | > 50 | > 50 | > 50 | 32 | > 50 | > 50 | 20.3 | 33.9 | – | – | – | – | – | – | – |
| CCc1ccc(-c2cn(CCCN3CCN(S(=O)(=O)c4ccccc4C(F)(F)F)CC3)nn2)cc1 | – | – | – | – | – | – | – | – | – | – | – | – | – | – | 79 | 82 | 75 | 52 | 39 | 16 | inhibition at 25 µM [21]: 59%; inhibition at 25 µM [22]: 25%; inhibition at 25 µM [23]: 48%; inhibition at 25 µM [24]: 67%; inhibition at 72 h, 25 µM [25]: 63% |
